Experimental data taken from ChEMBL document CHEMBL4334458, “Design, synthesis and antibacterial evaluation of novel 15-membered 11a-azahomoclarithromycin derivatives with the 1, 2, 3-triazole side chain” (Eur J Med Chem, 2019).
Converted amounts (≈) assume the structure as drawn.

Columns and labels:
Type in all cases: functional
Streptococcus pyogenes [1] = test: Antibacterial activity against erythromycin-susceptible Streptococcus pyogenes 1 clinical isolate incubated for 24 hrs by broth dilution method
In short: (§1)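 CLSI broth microdilution in cation-adjusted Mueller-Hinton broth. Twofold dilutions spanned 0.25–128 or 0.5–256 µg/mL, with CAM and AZM as controls. Log-phase bacteria were added and incubated 24 h at 37 °C. MIC was read by turbidity as the concentration of the last clear well.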

Staphylococcus aureus [2] = test: Antibacterial activity against erythromycin-susceptible Staphylococcus aureus ATCC 25923 incubated for 24 hrs by broth dilution method; conditions: ATCC 25923, 24 h; in short: as §1
Staphylococcus aureus [3] = test: Antibacterial activity against methicillin-resistant Staphylococcus aureus ATCC 43300 incubated for 24 hrs by broth dilution method; conditions: ATCC 43300, 24 h
Streptococcus pneumoniae [4] = test: Antibacterial activity against erythromycin-resistant Streptococcus pneumoniae AB11 expressing the ermB and mefA incubated for 24 hrs by broth dilution method
Streptococcus pyogenes [5] = test: Antibacterial activity against erythromycin-resistant Streptococcus pyogenes 2 clinical isolate incubated for 24 hrs by broth dilution method
Streptococcus pneumoniae [6] = test: Antibacterial activity against erythromycin-resistant Streptococcus pneumoniae B1 expressing the ermB incubated for 24 hrs by broth dilution method
Pseudomonas aeruginosa = test: Antibacterial activity against penicillin-susceptible Pseudomonas aeruginosa ATCC 27853 incubated for 24 hrs by broth dilution method; conditions: ATCC 27853, 24 h; in short: as §1
Staphylococcus aureus [7] = test: Antibacterial activity against penicillin-resistant Staphylococcus aureus ATCC 31007 incubated for 24 hrs by broth dilution method; conditions: ATCC 31007, 24 h
Escherichia coli = test: Antibacterial activity against penicillin-susceptible Escherichia coli ATCC 25922 incubated for 24 hrs by broth dilution method; conditions: ATCC 25922, 24 h; in short: as §1
Bacillus subtilis = test: Antibacterial activity against penicillin-susceptible Bacillus subtilis ATCC 9372 incubated for 24 hrs by broth dilution method; conditions: ATCC 9372, 24 h; in short: as §1

Structure (SMILES)	MIC (Streptococcus pyogenes [1]) [µg/mL]	MIC (Staphylococcus aureus [2]) [µg/mL]	MIC (Staphylococcus aureus [3]) [µg/mL]	MIC (Streptococcus pneumoniae [4]) [µg/mL]	MIC (Streptococcus pyogenes [5]) [µg/mL]	MIC (Streptococcus pneumoniae [6]) [µg/mL]	MIC (Pseudomonas aeruginosa) [µg/mL]	MIC (Staphylococcus aureus [7]) [µg/mL]	MIC (Escherichia coli) [µg/mL]	MIC (Bacillus subtilis) [µg/mL]
CO[C@]1(C)C[C@@H](C)[C@H](O)[C@H](C)CN(C)[C@@H](Cn2cc(-c3ccc(F)cc3)nn2)COC(=O)[C@H](C)[C@@H](O[C@H]2C[C@@](C)(OC)[C@@H](O)[C@H](C)O2)[C@H](C)[C@H]1O[C@@H]1O[C@H](C)C[C@H](N(C)C)[C@H]1O	16 (≈ 18.2 µM)	64 (≈ 72.7 µM)	128 (≈ 145 µM)	128 (≈ 145 µM)	128 (≈ 145 µM)	256 (≈ 291 µM)	> 128	128 (≈ 145 µM)	> 128	32 (≈ 36.4 µM)
CO[C@]1(C)C[C@@H](C)[C@H](O)[C@H](C)CN(C)[C@H](Cn2cc(-c3ccccn3)nn2)COC(=O)[C@H](C)[C@@H](O[C@H]2C[C@@](C)(OC)[C@@H](O)[C@H](C)O2)[C@H](C)[C@H]1O[C@@H]1O[C@H](C)C[C@H](N(C)C)[C@H]1O	4 (≈ 4.63 µM)	16 (≈ 18.5 µM)	256 (≈ 297 µM)	128 (≈ 148 µM)	256 (≈ 297 µM)	256 (≈ 297 µM)	64 (≈ 74.2 µM)	256 (≈ 297 µM)	64 (≈ 74.2 µM)	32 (≈ 37.1 µM)
CO[C@]1(C)C[C@@H](C)[C@H](O)[C@H](C)CN(C)C[C@@H](COCc2cn(-c3ccccn3)nn2)OC(=O)[C@H](C)[C@@H](O[C@H]2C[C@@](C)(OC)[C@@H](O)[C@H](C)O2)[C@H](C)[C@H]1O[C@@H]1O[C@H](C)C[C@H](N(C)C)[C@H]1O	2 (≈ 2.24 µM)	2 (≈ 2.24 µM)	> 256	128 (≈ 143 µM)	128 (≈ 143 µM)	> 256	128 (≈ 143 µM)	> 256	128 (≈ 143 µM)	0.5 (≈ 0.56 µM)
CO[C@]1(C)C[C@@H](C)[C@H](O)[C@H](C)CN(C)[C@H](Cn2cc(-c3ccc(Cl)cc3)nn2)COC(=O)[C@H](C)[C@@H](O[C@H]2C[C@@](C)(OC)[C@@H](O)[C@H](C)O2)[C@H](C)[C@H]1O[C@@H]1O[C@H](C)C[C@H](N(C)C)[C@H]1O	8 (≈ 8.92 µM)	8 (≈ 8.92 µM)	64 (≈ 71.4 µM)	64 (≈ 71.4 µM)	32 (≈ 35.7 µM)	64 (≈ 71.4 µM)	> 128	64 (≈ 71.4 µM)	128 (≈ 143 µM)	8 (≈ 8.92 µM)
CO[C@]1(C)C[C@@H](C)[C@H](O)[C@H](C)CN(C)[C@H](Cn2cc(-c3ccccc3)nn2)COC(=O)[C@H](C)[C@@H](O[C@H]2C[C@@](C)(OC)[C@@H](O)[C@H](C)O2)[C@H](C)[C@H]1O[C@@H]1O[C@H](C)C[C@H](N(C)C)[C@H]1O	8 (≈ 9.28 µM)	8 (≈ 9.28 µM)	256 (≈ 297 µM)	256 (≈ 297 µM)	128 (≈ 148 µM)	256 (≈ 297 µM)	64 (≈ 74.2 µM)	128 (≈ 148 µM)	64 (≈ 74.2 µM)	16 (≈ 18.6 µM)
CCc1ccc(-n2cc(COC[C@H]3CN(C)C[C@@H](C)[C@@H](O)[C@H](C)C[C@@](C)(OC)[C@H](O[C@@H]4O[C@H](C)C[C@H](N(C)C)[C@H]4O)[C@@H](C)[C@H](O[C@H]4C[C@@](C)(OC)[C@@H](O)[C@H](C)O4)[C@@H](C)C(=O)O3)nn2)cc1	0.5 (≈ 0.543 µM)	0.5 (≈ 0.543 µM)	128 (≈ 139 µM)	32 (≈ 34.8 µM)	64 (≈ 69.6 µM)	128 (≈ 139 µM)	16 (≈ 17.4 µM)	128 (≈ 139 µM)	64 (≈ 69.6 µM)	≤ 0.25
CO[C@]1(C)C[C@@H](C)[C@H](O)[C@H](C)CN(C)C[C@H](COCc2cn(-c3cccc(C(F)(F)F)c3)nn2)OC(=O)[C@H](C)[C@@H](O[C@H]2C[C@@](C)(OC)[C@@H](O)[C@H](C)O2)[C@H](C)[C@H]1O[C@@H]1O[C@H](C)C[C@H](N(C)C)[C@H]1O	2 (≈ 2.08 µM)	1 (≈ 1.04 µM)	256 (≈ 267 µM)	64 (≈ 66.7 µM)	64 (≈ 66.7 µM)	128 (≈ 133 µM)	16 (≈ 16.7 µM)	256 (≈ 267 µM)	64 (≈ 66.7 µM)	1 (≈ 1.04 µM)
COc1ccc(-n2cc(COC[C@@H]3CN(C)C[C@@H](C)[C@@H](O)[C@H](C)C[C@@](C)(OC)[C@H](O[C@@H]4O[C@H](C)C[C@H](N(C)C)[C@H]4O)[C@@H](C)[C@H](O[C@H]4C[C@@](C)(OC)[C@@H](O)[C@H](C)O4)[C@@H](C)C(=O)O3)nn2)cc1	4 (≈ 4.34 µM)	8 (≈ 8.68 µM)	256 (≈ 278 µM)	128 (≈ 139 µM)	128 (≈ 139 µM)	256 (≈ 278 µM)	128 (≈ 139 µM)	256 (≈ 278 µM)	128 (≈ 139 µM)	2 (≈ 2.17 µM)
CCCCc1ccc(-c2cn(C[C@@H]3COC(=O)[C@H](C)[C@@H](O[C@H]4C[C@@](C)(OC)[C@@H](O)[C@H](C)O4)[C@H](C)[C@@H](O[C@@H]4O[C@H](C)C[C@H](N(C)C)[C@H]4O)[C@](C)(OC)C[C@@H](C)[C@H](O)[C@H](C)CN3C)nn2)cc1	16 (≈ 17.4 µM)	128 (≈ 139 µM)	128 (≈ 139 µM)	64 (≈ 69.7 µM)	16 (≈ 17.4 µM)	64 (≈ 69.7 µM)	> 128	64 (≈ 69.7 µM)	128 (≈ 139 µM)	32 (≈ 34.8 µM)
COc1cccc(-n2cc(COC[C@@H]3CN(C)C[C@@H](C)[C@@H](O)[C@H](C)C[C@@](C)(OC)[C@H](O[C@@H]4O[C@H](C)C[C@H](N(C)C)[C@H]4O)[C@@H](C)[C@H](O[C@H]4C[C@@](C)(OC)[C@@H](O)[C@H](C)O4)[C@@H](C)C(=O)O3)nn2)c1	2 (≈ 2.17 µM)	2 (≈ 2.17 µM)	256 (≈ 278 µM)	64 (≈ 69.4 µM)	64 (≈ 69.4 µM)	128 (≈ 139 µM)	128 (≈ 139 µM)	256 (≈ 278 µM)	128 (≈ 139 µM)	2 (≈ 2.17 µM)
CO[C@]1(C)C[C@@H](C)[C@H](O)[C@H](C)CN(C)C[C@@H](COCc2cn(-c3ccc(C)cc3)nn2)OC(=O)[C@H](C)[C@@H](O[C@H]2C[C@@](C)(OC)[C@@H](O)[C@H](C)O2)[C@H](C)[C@H]1O[C@@H]1O[C@H](C)C[C@H](N(C)C)[C@H]1O	4 (≈ 4.41 µM)	4 (≈ 4.41 µM)	128 (≈ 141 µM)	64 (≈ 70.6 µM)	32 (≈ 35.3 µM)	128 (≈ 141 µM)	128 (≈ 141 µM)	256 (≈ 283 µM)	128 (≈ 141 µM)	2 (≈ 2.21 µM)
CO[C@]1(C)C[C@@H](C)[C@H](O)[C@H](C)CN(C)[C@@H](Cn2cc(-c3ccc(Cl)cc3)nn2)COC(=O)[C@H](C)[C@@H](O[C@H]2C[C@@](C)(OC)[C@@H](O)[C@H](C)O2)[C@H](C)[C@H]1O[C@@H]1O[C@H](C)C[C@H](N(C)C)[C@H]1O	16 (≈ 17.8 µM)	32 (≈ 35.7 µM)	64 (≈ 71.4 µM)	128 (≈ 143 µM)	64 (≈ 71.4 µM)	256 (≈ 286 µM)	> 128	128 (≈ 143 µM)	> 128	16 (≈ 17.8 µM)
CO[C@]1(C)C[C@@H](C)[C@H](O)[C@H](C)CN(C)[C@@H](Cn2cc(-c3ccccn3)nn2)COC(=O)[C@H](C)[C@@H](O[C@H]2C[C@@](C)(OC)[C@@H](O)[C@H](C)O2)[C@H](C)[C@H]1O[C@@H]1O[C@H](C)C[C@H](N(C)C)[C@H]1O	16 (≈ 18.5 µM)	64 (≈ 74.2 µM)	> 256	256 (≈ 297 µM)	256 (≈ 297 µM)	> 256	> 128	> 256	> 128	32 (≈ 37.1 µM)
CO[C@]1(C)C[C@@H](C)[C@H](O)[C@H](C)CN(C)C[C@@H](Cn2cc(-c3ccc(F)cc3)nn2)OC(=O)[C@H](C)[C@@H](O[C@H]2C[C@@](C)(OC)[C@@H](O)[C@H](C)O2)[C@H](C)[C@H]1O[C@@H]1O[C@H](C)C[C@H](N(C)C)[C@H]1O	0.25 (≈ 0.284 µM)	0.5 (≈ 0.568 µM)	128 (≈ 145 µM)	16 (≈ 18.2 µM)	64 (≈ 72.7 µM)	64 (≈ 72.7 µM)	32 (≈ 36.4 µM)	128 (≈ 145 µM)	32 (≈ 36.4 µM)	0.5 (≈ 0.568 µM)
CO[C@]1(C)C[C@@H](C)[C@H](O)[C@H](C)CN(C)C[C@H](Cn2cc(-c3ccccn3)nn2)OC(=O)[C@H](C)[C@@H](O[C@H]2C[C@@](C)(OC)[C@@H](O)[C@H](C)O2)[C@H](C)[C@H]1O[C@@H]1O[C@H](C)C[C@H](N(C)C)[C@H]1O	1 (≈ 1.16 µM)	4 (≈ 4.63 µM)	> 256	256 (≈ 297 µM)	128 (≈ 148 µM)	> 256	64 (≈ 74.2 µM)	> 256	128 (≈ 148 µM)	2 (≈ 2.32 µM)
CC[C@H]1OC(=O)[C@H](C)[C@@H](O[C@H]2C[C@@](C)(OC)[C@@H](O)[C@H](C)O2)[C@H](C)[C@@H](O[C@@H]2O[C@H](C)C[C@H](N(C)C)[C@H]2O)[C@](C)(O)C[C@@H](C)CN(C)[C@H](C)[C@@H](O)[C@]1(C)O [AZITHROMYCIN]	≤ 0.03	≤ 0.25	> 256	256 (≈ 342 µM)	256 (≈ 342 µM)	> 256	16 (≈ 21.4 µM)	> 256	64 (≈ 85.4 µM)	≤ 0.25
CO[C@]1(C)C[C@@H](C)[C@H](O)[C@H](C)CN(C)C[C@H](COCc2cn(-c3ccc(C)cc3)nn2)OC(=O)[C@H](C)[C@@H](O[C@H]2C[C@@](C)(OC)[C@@H](O)[C@H](C)O2)[C@H](C)[C@H]1O[C@@H]1O[C@H](C)C[C@H](N(C)C)[C@H]1O	1 (≈ 1.1 µM)	0.5 (≈ 0.552 µM)	256 (≈ 283 µM)	64 (≈ 70.6 µM)	64 (≈ 70.6 µM)	256 (≈ 283 µM)	16 (≈ 17.7 µM)	256 (≈ 283 µM)	64 (≈ 70.6 µM)	≤ 0.25
